From PubChem
HSF1 activator = increases HSF-1 driven luciferase reporter signal | NIH3T3-HGL HSF-1 luciferase reporter, MG132, 8 h; 100% = twice DMSO control signal | activation, % at 9 µM | 300,000 tested, 1.7% active;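 active means mean replicate activation of at least 50% with a set share of replicates each reaching 50%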
SR-BI HDL uptake = blocks mouse SR-BI lipid uptake from DiI-HDL | ldlA[mSR-BI] CHO cells, DiI-HDL uptake fluorescence, 3 h | 320,000 tested, 0.96% active | Q61009 | inhibition, % at 12.5 µM;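 active means mean replicate inhibition of at least 70% and a set share of replicates each scoring 70 or more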
Target sequence (Q61009 whole entry, looked up): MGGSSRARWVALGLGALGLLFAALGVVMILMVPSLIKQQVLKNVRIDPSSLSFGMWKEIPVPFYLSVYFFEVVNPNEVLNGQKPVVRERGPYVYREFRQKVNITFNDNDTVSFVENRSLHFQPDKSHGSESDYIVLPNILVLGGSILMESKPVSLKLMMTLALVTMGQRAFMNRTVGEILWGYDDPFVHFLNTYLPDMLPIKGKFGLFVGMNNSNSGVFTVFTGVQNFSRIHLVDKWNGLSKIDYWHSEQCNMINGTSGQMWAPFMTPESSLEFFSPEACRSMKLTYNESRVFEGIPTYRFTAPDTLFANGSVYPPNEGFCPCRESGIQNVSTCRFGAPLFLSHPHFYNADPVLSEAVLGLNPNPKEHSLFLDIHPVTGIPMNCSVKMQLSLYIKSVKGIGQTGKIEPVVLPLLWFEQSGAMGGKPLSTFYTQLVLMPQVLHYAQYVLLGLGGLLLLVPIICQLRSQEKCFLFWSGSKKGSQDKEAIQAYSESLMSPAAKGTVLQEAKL
MITF TRPM1 HTS = increases MITF-driven TRPM1 promoter luciferase signal; SK-MEL-5 TRPM1-promoter luciferase, 24 h; % of positive control, neutral wells = 0; activation, % at 12.5 µM; 300,000 tested, 0.75% active; AID 588334;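 active means mean activation of at least 80% with every replicate also reaching 80%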
Wnt act = activators of Wnt/beta-catenin signaling; Wnt/beta-catenin reporter cell assay, activator, plate reader; activation, % at 9.35 µM; 300,000 tested, 1.2% active; AID 743398; in the data active means activation above about 30%, passing the limit was not always enough
SR-BI DiI-HDL act = enhances SR-BI lipid uptake from DiI-HDL; CHO ldlA[mSR-BI] cells, DiI-HDL uptake fluorescence, 3 h; 100 = double the neutral-control signal; activation, % at 12.5 µM; 320,000 tested, 0.096% active;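 active means mean replicate activation of at least 60% and every replicate at or above 60%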
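System: LDL receptor-deficient CHO ldlA cells overexpressing murine SR-BI | Timing: 3 h uptake period with compound, 37 °C | Medium: HEPES-buffered (25 mM, pH 7.4) F12 plus 0.5% BSA | Dosing: Single-point compound dose | Signal: Bottom-read fluorescence, 550/595 nm | Read-out: Retained DiI signal reflecting DiI-HDL uptake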
Hits are given with their value; 0 = inactive; ? = inconclusive; - = no result given; ! = not active in a repeat. Shown are actives, neighbours in structure and some others; about 3.6% of the full set was active somewhere.

SMILES	HSF1 activator	SR-BI HDL uptake	MITF TRPM1 HTS	Wnt act	SR-BI DiI-HDL act
c1ccc(-c2nc(CSc3n[nH]c(-c4cccs4)n3)cs2)cc1	60	0	0	-	0
CC1CCCCC1NC(=O)COC(=O)c1ccc2c(c1)OCCO2 (stereo not given)	-	0	0	0	0
Cc1nnc2sc(-c3ccc(N(C)C)cc3)nn2c1=O	0	0	109	0	0
O=C(Nc1cccc(Cl)c1)N1CCC(CO)(CCOc2ccccc2)CC1	95	0	0	0	0
O=C(Nc1ccccc1)Nc1cc(OCC(F)(F)F)cc(OCC(F)(F)F)c1	0	92	0	0	0
CC(=O)Nc1ccc(S(=O)(=O)NCC2CCN(C(=O)C(=O)c3cc4ccccc4o3)CC2)cc1	-	-	-	0	-
CCc1ccc(Nc2ncc3c(n2)CC(C)(C)CC3=O)cc1	0	0	102	57	0
COc1cc(C(O)P(=O)(OC2CCCCC2)c2ccc(N(C)C)cc2)cc(OC)c1OC (stereo not given)	56.8	0	0	-	0
COc1cccc(-c2nc(-c3cccc(C)c3)nc3cc(Cl)ccc23)c1	-	-	-	0	-
O=C(NNC(=O)c1cc2ccccc2cc1O)NC1CCCCC1	0	115	0	0	0
O=C(Nc1nc2c(s1)CCc1ccccc1-2)c1cccs1	57	?	0	-	0
Cc1ccc(S(=O)(=O)NC(CCCNC(=O)OCc2ccccc2)C(=O)O)cc1 (stereo not given)	-	-	-	0	-
O=C(COc1ccc(Cl)cc1Cl)OCC(=O)c1ccc[nH]1	-	0	0	0	0
CC1CCC(NC(=O)c2cc3ccccc3cc2O)CC1 (stereo not given)	-	0	94	46	0
CCOC1=C2[C@H]([C@H]3C(=O)N(c4ccccc4)C(=O)[C@H]3C1)[C@@H](C(C)C)N(S(=O)(=O)c1ccc(C)cc1)[C@H]2c1ccccc1	-	-	-	0	-
CC(C)(C)c1ccc(C(=O)NC(=S)NCc2ccco2)cc1	0	0	0	0	-
Cc1nnc(-c2cnn(-c3ccccc3)c2N)n1Cc1cccc(C(F)(F)F)c1	0	0	-	-	0
COc1ccc(C2=NC(CO)(CO)CO2)cc1	0	0	0	0	0
OCc1ccccc1OCc1ccccc1	-	-	-	0	-
CCCn1cc(C(=O)Nc2ccc(Oc3cccnc3)cc2)c2ccccc21	-	-	-	0	-
Clc1ccc(Cn2nc(-c3ccccc3)nc2-c2ccccc2)cc1	53	0	0	-	0
CC(=O)c1csc(COc2ccc(Cl)cc2)n1	61	0	0	?	0
O=C(O)C1C2CCCCC2=C2CCCCC2C1C(=O)O (stereo not given)	0	0	0	90	0
COc1ccc(C(=O)N(C)[C@H]2C[C@H]3c4[nH]c5c(-c6ccccc6)cccc5c4CCN3C(=O)[C@H]2[C@H](C)O)cc1	-	-	-	0	-
COc1cccc2[nH]c3c(N4CCc5ccccc5C4)ncnc3c12	59.9	-	-	-	-
SMILES	HSF1 activator	SR-BI HDL uptake	MITF TRPM1 HTS	Wnt act	SR-BI DiI-HDL act
CCOC(=O)c1c(C)oc2c1cc(O)c1ccccc12	58	0	0	-	0
CC(C)c1ccc(NC(=O)C2Cc3c(-c4ccccc4Oc4ccccc4)ccnc3O2)cc1 (stereo not given)	-	-	-	0	-
CCC(=O)Nc1cccc(NC(=S)NC(=O)c2ccc(Cl)cc2Cl)c1	0	0	0	-	0
CCc1cccc(CC)c1N1C(=O)c2cc(N3CCOCC3)c([N+](=O)[O-])cc2C1=O	0	75.0	0	0	0
CC1CCN(C2=C(NS(=O)(=O)c3ccccc3)C(=O)c3ccccc3C2=O)CC1	0	-	0	0	-
Cc1ccc(C)c(Cn2nnc3c(=O)[nH]c(C4CCN(C(=O)c5cccs5)CC4)nc32)c1	76	0	0	-	0
COc1cccc(NC(=O)c2cc(C(=O)Nc3cccc(OC)c3)n(C)n2)c1	0	78.1	0	-	0
COc1cc2nc(CSc3nc(-c4ccc(F)cc4)cs3)[nH]c(=O)c2cc1OC	66.7	0	0	0	0
CC(=O)c1ccc(NC(=O)C(C)Sc2nnc(C3CC3)n2C2CC2)cc1 (stereo not given)	-	76	0	0	0
CNC(=O)C1CC(=O)N(c2ccc(OCC(=O)Nc3ccccc3)cc2)C1 (stereo not given)	-	0	0	0	0
CC(C)CNC(=O)c1cccc(NC(=O)c2ccc3c(c2)C(=O)N(C)C3=O)c1	0	81.1	-	0	0
CCC(C)[C@H](NC(=O)[C@@H]1Cc2ccccc2CN1)C(=O)Nc1ccc2c(c1)OCO2 (stereo not given in full)	77	0	0	0	0
CN(C)c1ccc(N=Cc2nc(-c3ccccc3)oc2OC(=O)c2ccccc2)cc1	0	0	0	34.5	0
CC(C)C[C@H](N)c1cn([C@@H](Cc2cc3ccccc3[nH]2)C(=O)N2CCNCC2)nn1	0	0	0	0	0
COC(=O)CNc1c(-c2ccccc2)nc2ccc(Br)cn12	51.3	0	-	-	0
O=C(NCc1ccccc1Cl)c1ccc2sc([C@H]3C[C@H](O)[C@@H](CO)O3)nc2c1	-	-	-	0	-
O=C(CSc1ncn[nH]1)c1cccc([N+](=O)[O-])c1	127	0	0	0	0
CN(CC(=O)Nc1ccccc1Br)C(=O)c1cccc(S(=O)(=O)N2CCc3ccccc32)c1	-	82	0	0	0
COc1ccc(OC)c(CN2C(=O)c3ccccc3C2c2nnnn2C(C)C)c1 (stereo not given)	-	-	-	0	-
O=C(NCC(F)(F)F)[C@H]1O[C@@H](n2ccc(=O)[nH]c2=O)[C@H](O)[C@@H]1O	-	-	-	0	-
CCOC(=S)SCC(=O)Nc1nc(C)c(C)s1	235.7	-	0	0	-
O=C1CCSC2=C1SCc1sccc12	-	-	-	0	-
COCCNC(=S)N(C)[C@H]1C[C@H]2c3cc(Oc4ccccc4C)ccc3CCN2C(=O)[C@H]1[C@H](C)O	-	-	-	0	-
O=C(CNc1ccccc1)N/N=C/c1cc([N+](=O)[O-])ccc1N1CCCC1	0	73	0	0	0
Cc1ccc(C(=O)Cn2cnc3ccccc3c2=O)cc1	-	0	89	0	0
SMILES	HSF1 activator	SR-BI HDL uptake	MITF TRPM1 HTS	Wnt act	SR-BI DiI-HDL act
CC(=O)Nc1ccc2nc(NC(=O)COc3ccccc3Cl)sc2c1	0	0	89.2	0	0
O=C(COc1ccc2c(c1)CCC2)Nc1ccccn1	0	0	0	0	0
COc1cccc(CN(C)C(=O)[C@@H](Cc2ccccc2)NC(=O)[C@H]2O[C@@H](n3ccc(=O)[nH]c3=O)[C@H](O)[C@@H]2O)c1	-	-	-	0	-
CCOC(=O)c1sc(NC(=O)Nc2ccccc2F)nc1C	0	0	0	0	0
Cc1cc2[nH]c(=O)c3ccccc3n2n1	54	0	0	0	0
CC(=O)c1cccc(NC(=S)NCCc2ccc(Cl)cc2)c1	-	76.2	0	0	0
CC(C)CC(=O)Nc1ccc(N2CCOCC2)cc1	98	0	0	-	0
O=C(O)CCc1ccc(-c2ccc(Br)cc2)n1Cc1ccco1	116	0	0	-	0
CC(=O)c1cccc(NC(=S)NCc2ccccc2)c1	0	0	-	0	0
COCCN1C(=O)CCC1(C)C(=O)NC1CCCCC1 (stereo not given)	-	-	-	0	-
Cc1ccc(NC(=O)c2c(Cl)n(C)c3ccccc23)cc1	72	0	0	-	0
